The results in this text go back to ChEMBL document CHEMBL1138612, “Inhibition of monoamine oxidase by (E)-styrylisatin analogues” (Bioorg Med Chem Lett, 2009).

In assay [1] the target is T1, Amine oxidase [flavin-containing] A (Homo sapiens, UniProt P21397).
T1 sequence (P21397 whole entry): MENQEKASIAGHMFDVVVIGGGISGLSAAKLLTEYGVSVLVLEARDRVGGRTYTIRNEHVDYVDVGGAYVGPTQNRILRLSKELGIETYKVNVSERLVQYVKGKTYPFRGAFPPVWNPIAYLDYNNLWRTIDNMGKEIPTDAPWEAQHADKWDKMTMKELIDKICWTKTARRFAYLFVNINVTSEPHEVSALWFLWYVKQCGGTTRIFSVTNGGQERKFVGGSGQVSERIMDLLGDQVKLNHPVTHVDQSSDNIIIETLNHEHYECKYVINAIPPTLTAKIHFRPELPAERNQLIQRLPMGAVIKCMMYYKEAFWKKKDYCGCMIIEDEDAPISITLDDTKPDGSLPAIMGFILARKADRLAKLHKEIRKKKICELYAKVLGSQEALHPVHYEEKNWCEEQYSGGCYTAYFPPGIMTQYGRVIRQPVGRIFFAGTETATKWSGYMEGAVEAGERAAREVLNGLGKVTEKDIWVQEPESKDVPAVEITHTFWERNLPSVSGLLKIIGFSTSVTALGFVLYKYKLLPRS
Description: Inhibition of recombinant wild-type MAOA from human liver expressed in Pichia pastoris.

Assay [2] is described as follows: Inhibition of baboon liver MAOB. Further details: species or system Papio hamadryas. In a few lines:
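Baboon liver mitochondrial fractions as MAO-B source, with MMTP as substrate. IC50 from means ± SEM of duplicate determinations. Reversibility was tested by preincubating inhibitor (40 nM) with the mitochondria for 0, 15, 30 and 60 min.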

A further assay is filed under the species Homo sapiens. Put plainly: Selectivity ratio of Ki for recombinant wild-type MAOA from human liver to Ki for recombinant wild-type MAOB from human liver. The essentials:
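Substrates were p-CF3-benzylamine for MAO-A (243 nm) and benzylamine for MAO-B (250 nm), six concentrations 50–3000 µM, three inhibitor levels. Ki from apparent Km versus inhibitor; selectivity = Ki(MAO-A)/Ki(MAO-B).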

Assay [3] is described as follows: Inhibition of human MAOB […] mutant.
The target in assay [4] is T2, Amine oxidase [flavin-containing] B (Homo sapiens, UniProt P27338).
T2 sequence (P27338 whole entry): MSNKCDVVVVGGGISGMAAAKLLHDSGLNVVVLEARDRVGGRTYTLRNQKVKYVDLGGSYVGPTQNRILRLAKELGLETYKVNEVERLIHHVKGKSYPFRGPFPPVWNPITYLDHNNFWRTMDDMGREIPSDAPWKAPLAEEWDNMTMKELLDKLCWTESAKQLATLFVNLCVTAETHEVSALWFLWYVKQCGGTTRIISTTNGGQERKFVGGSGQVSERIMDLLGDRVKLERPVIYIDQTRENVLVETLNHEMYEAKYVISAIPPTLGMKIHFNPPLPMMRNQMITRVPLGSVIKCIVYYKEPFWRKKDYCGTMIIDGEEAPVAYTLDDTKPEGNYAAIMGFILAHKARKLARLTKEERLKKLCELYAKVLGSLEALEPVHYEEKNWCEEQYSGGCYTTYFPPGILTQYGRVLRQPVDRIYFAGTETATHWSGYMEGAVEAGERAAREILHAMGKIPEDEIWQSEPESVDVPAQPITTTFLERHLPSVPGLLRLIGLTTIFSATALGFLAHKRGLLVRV
Put plainly: Inhibition of recombinant wild-type MAOB from human liver expressed in Pichia pastoris.

As a reminder, the Ki is a measure of affinity in units of concentration, obtained from inhibition or displacement. By IC50 is commonly meant the concentration needed to halve the response being measured. The low end stands for higher potency, the high end for lower potency. For the compound `O=C1Nc2ccc(/C=C/c3ccccc3)cc2C1=O`, the Ki was 0.78 µM in assay [1], 1.1 µM in assay [3] and 0.31 µM in assay [4]. The same compound had an IC50 in assay [2] of 0.0417 µM. The Ratio Ki in the assay filed under Homo sapiens is 5.

On to `O=C1Nc2ccc(/C=C/c3cccc(Cl)c3)cc2C1=O`, for which the Ki in assay [1] was found to be 5.6 µM; in assay [3] it was 12.5 µM; in assay [4] it was 1.4 µM. In assay [2], the IC50 was 0.0207 µM. For the same compound, in the assay filed under Homo sapiens, the Ratio Ki is 2.5.

Turning to `O=C1Nc2ccc(/C=C/c3cccc(F)c3)cc2C1=O`, in assay [1], the Ki was found to be 2.2 µM.
